Data set [1] has as its system RAW264.7. Nature of the data set: Cytotoxicity against mouse RAW264.7 cells assessed as inhibition of cell viability after 18 hrs by MTS assay. The note with it: raw264.7, 18 h. Type of data set: cell-based. Summed up: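 RAW264.7 cells seeded at 2 × 10^5 cells/well and preincubated 24 h, then exposed to compounds (DMSO solutions) at given concentrations for 18 h. MTS added for 4 h and absorbance read at 490 nm. Viability expressed relative to untreated cells as 100%.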
A general note: Tetrazolium dyes change colour on reduction, which living cells bring about.

Data set [2] deals with RAW264.7. In words: Inhibition of nitric oxide production in LPS-stimulated mouse RAW264.7 cells measured after 18 hrs by Griess reagent based multilabel plate reader analysis. It counts as functional, cell-based. The note with it: RAW264.7, 18 h. Summed up: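 RAW264.7 macrophages in RPMI 1640 with 10% FBS at 2 × 10^5 cells/well, preincubated 24 h at 37 °C, 5% CO2. Then 18 h with 1 μg/mL LPS plus serial dilutions of compound (DMSO stock diluted in medium; top concentration 25 μM). Supernatant mixed 1:1 with Griess reagent, 5 min, absorbance at 570 nm, in triplicate. MG-132 as positive control.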

For data set [3], the system named is SW480. In words: Cytotoxicity against human SW480 cells assessed as inhibition of cell viability after 48 hrs by MTT assay. To be noted: SW480, 48 h. It counts as functional, cell-based. In outline:
(§1)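 Cells grown in RPMI-1640 or DMEM with 10% FBS, 37 °C, 5% CO2. Adherent lines seeded at 1 × 10^5 cells/mL and allowed 12 h to attach; suspension cells seeded just before dosing. Compounds tested at various concentrations in triplicate for 48 h; cisplatin and paclitaxel as positive controls. MTT added for 4 h at 37 °C, then lysis in 20% SDS−50% DMF and OD read at 595 nm. IC50 by Reed and Muench method.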

The test system of data set [4] is MCF7. Nature of the data set: Cytotoxicity against human MCF7 cells assessed as inhibition of cell viability after 48 hrs by MTT assay. Type of data set: functional, cell-based. To be noted: MCF7, 48 h. In outline: as §1
Data set [5] deals with A549. In words: Cytotoxicity against human A549 cells assessed as inhibition of cell viability after 48 hrs by MTT assay. It counts as functional, cell-based. The note with it: A549, 48 h. Summed up: as §1
The test system of data set [6] is HL-60. Nature of the data set: Cytotoxicity against human HL60 cells assessed as inhibition of cell viability after 48 hrs by MTT assay. Type of data set: functional, cell-based. The note with it: HL-60, 48 h. In outline: as §1
Data set [7] has as its system SMMC-7721. Nature of the data set: Cytotoxicity against human SMMC7721 cells assessed as inhibition of cell viability after 48 hrs by MTT assay. The note with it: SMMC-7721, 48 h. It counts as functional, cell-based. In outline: as §1

By IC50 is commonly meant the point on the concentration scale where inhibition reaches its midpoint. With `COC[C@H]1C(=O)[C@]23C[C@H]1C[C@H](OC(C)=O)[C@H]2[C@]1(C)[C@@H](OC(C)=O)C[C@H](O)C(C)(C)[C@H]1C(=O)[C@@H]3O` [TENUIFOLIN M], the Activity result in data set [1] is “Non-toxic”. Further, the IC50 was above 25 µM in data set [2]; above 10 µM in data set [3]; above 10 µM in data set [4]; above 10 µM in data set [5]; 4.4 µM in data set [6]; above 10 µM in data set [7].

The values above are taken from ChEMBL document CHEMBL2331327, “Bioactive abietane and ent-kaurane diterpenoids from Isodon tenuifolius” (J Nat Prod, 2013).
